High-throughput results deposited in PubChem by Johns Hopkins Ion Channel Center.
MrgX1 ag: agonists of human MrgX1 receptor. MrgX1-HEK293 cells, Fluo-4 calcium fluorescence, agonist mode; active compounds read high. 310,000 tested, 0.44% active. AID 588627. B-score at 10 µM;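 active means calcium response B-score plate-corrected fluorescence ratio at least 3 library SD, with starting fluorescence B-score inside 5 SD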
Target sequence (Q96LB2 whole entry, looked up): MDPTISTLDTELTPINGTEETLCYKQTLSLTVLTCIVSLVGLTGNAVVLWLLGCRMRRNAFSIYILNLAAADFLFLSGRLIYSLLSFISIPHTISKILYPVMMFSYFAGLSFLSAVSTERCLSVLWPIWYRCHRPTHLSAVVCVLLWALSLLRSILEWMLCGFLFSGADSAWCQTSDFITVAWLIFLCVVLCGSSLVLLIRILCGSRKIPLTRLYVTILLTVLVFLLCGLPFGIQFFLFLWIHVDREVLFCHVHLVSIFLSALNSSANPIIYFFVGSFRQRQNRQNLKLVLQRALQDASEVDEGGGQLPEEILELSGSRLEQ
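Assay system: stable human MrgX1 HEK293 cell line. Quantity: 15,000 cells per well. Schedule: cells plated overnight, dye loaded 0.5 h 37 °C, 0.5 h room temperature. Detection: Fluo-4 NW calcium-flux fluorescence, kinetic read. Read-out basis: peak-minus-minimum fluorescence over baseline, converted to B scores. Control set: positive and negative control wells on each plate.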
MrgX1 allo act: allosterically activates human MrgX1 receptor signaling; Q96LB2; MrgX1-HEK293, Fluo-4 calcium flux, FDSS; active compounds read high; B-score at 10 µM; 310,000 tested, 0.63% active;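 active means plate-corrected calcium response at least 3 library SD above typical, normal starting fluorescence, not activating the receptor alone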;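 further: compound read alongside a low EC10 to EC30 dose of BAM8-22 agonist; peak minus trough fluorescence over baseline measured at the second addition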
RGS4 block: human RGS4 inhibition | 310,000 tested, 0.45% active | HEK293 M3R/RGS4 inducible, Fluo-4 calcium flux; active compounds read high; triggered by carbachol at its EC20 | B-score at 10 µM | P49798 | AID 463165;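 active means B-score, a plate-corrected calcium signal, over three deviations above library mean, with baseline fluorescence within five deviations of library mean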;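 further: RGS4 expression induced by doxycycline in cells with stable M3 receptor; B-score is computed from the integrated fluorescence ratio over baseline after carbachol; higher B-score means a larger calcium signal and so more RGS4 inhibition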
Target sequence (P49798 whole entry, looked up): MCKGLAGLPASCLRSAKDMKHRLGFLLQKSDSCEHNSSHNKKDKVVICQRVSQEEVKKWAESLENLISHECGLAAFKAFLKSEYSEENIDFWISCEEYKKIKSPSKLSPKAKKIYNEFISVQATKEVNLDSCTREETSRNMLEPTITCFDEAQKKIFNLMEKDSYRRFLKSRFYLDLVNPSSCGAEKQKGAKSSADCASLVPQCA
RGS4 pot: RGS4 potentiation or activation; HEK293 M3R/inducible RGS4, carbachol calcium flux Fluo4; active compounds read low; AID 463111; 310,000 tested, 0.92% active; B-score at 10 µM;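 active means B-score of the integrated calcium signal more than 4 SD below the library mean, with starting fluorescence not abnormally high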;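 further: negative B-score means reduced calcium response which marks RGS4 activation or potentiation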
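System – HEK293 FlpIn-TREx cells, stable M3R, doxycycline-inducible RGS4 · Reagent – ECmax carbachol challenge · Times – compound preincubation 20 min at room temperature before agonist · Technique – Fluo4 fluorescence kinetic imaging of calcium · Measure – B score of integrated Fluo4 ratio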
MrgX1 antagonist: blocks BAM8-22 activation of human MrgX1 receptor | AID 588676 | 310,000 tested, 1.3% active | Q96LB2 | B-score at 10 µM | MRGX1-HEK293 calcium flux, Fluo-4, BAM8-22 antagonism; active compounds read low;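 active means calcium-response B-score plate-corrected more than 3 library SD below zero, starting fluorescence within 5 deviations, no agonist response on first addition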;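 further: peak minus trough fluorescence over baseline after final BAM8-22 challenge near maximal dose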
RGS4 inh valid: validation of RGS4 inhibitors | shares compounds with RGS4 block | HEK293 M3R/RGS4, carbachol calcium Fluo-4 fluorescence; carbachol added at its EC20; 0 = buffer wells, 100 = carbachol control | calcium response, % at 10 µM | 1,700 tested, 65% active;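 active means duplicate-averaged calcium response above the buffer-only control mean plus 5 SD of those controls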;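 further: integrated fluorescence ratio F max minus min over baseline F0; higher response in RGS4-induced cells means RGS4 inhibition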
RGS4 uninduced: counter-screen for RGS4 inhibitors: effect in non-induced cells. activity (percent), % at 10 µM. shares compounds with RGS4 block. HEK293 M3R non-induced, carbachol calcium Fluo-4; submaximal (EC20) carbachol stimulus; buffer wells 0%, carbachol control wells 100%. 1,900 tested, 20% active; call rule not given here;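 further: RGS4 induction absent so cells express M3R without RGS4; higher means more calcium signal and flags a non-specific hit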
M3R basal Ca ctr: signal in non-induced cells without carbachol, RGS4 inhibitor counter-screen; HEK293 M3R/RGS4 non-induced, Fluo-4 calcium, no carbachol; normalised: buffer wells 0%, carbachol wells 100%; calcium response (agonist-mode artifact), % at 10 µM; shares compounds with RGS4 block; 1,900 tested, 22% active;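 active means duplicate-averaged calcium rise in uninduced cells above buffer wells' mean plus 5 SD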
MrgX1 ag reconf: human MrgX1 agonism, re-confirmation screen | AID 602412 | MrgX1-HEK293, Fluo-4 calcium fluorescence, FDSS | activation, % at 10 µM | 600 tested, 78% active | shares compounds with MrgX1 ag;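 active means calcium signal rise, corrected for plate position, at least 3 library SD high, with starting brightness within 5 such deviations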
MrgX1 PAM conf: confirmation of human MrgX1 receptor positive allosteric modulators | activation (ratio percentage), % at 10 µM | MrgX1-HEK293, Fluo-4 calcium fluorescence, FDSS | shares compounds with MrgX1 allo act | 1,200 tested, 13% active;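 active means ratio at least 3 SD above the weak peptide control, stable starting fluorescence, no direct agonism earlier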;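 further: compound followed by low BAM8-22 agonist challenge near EC20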
MrgX1 antag conf: human MrgX1 receptor antagonism, re-confirmation screen; AID 602420; remaining BAM8-22 calcium response % of control (active compounds read low), % at 10 µM; shares compounds with MrgX1 antagonist; 2,300 tested, 19% active; MrgX1-HEK293, BAM8-22 calcium flux, Fluo-4; active compounds read low;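 active means remaining agonist calcium response no higher than 100% minus 3 SD of agonist-only control wells, with starting fluorescence near control levels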;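 further: agonist BAM8-22 given at a near maximal EC90 to ECmax level; peak minus minimum fluorescence divided by baseline after agonist addition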
HEK293 Ca flux: activity in parental HEK293 cells lacking MrgX1; shares compounds with MrgX1 antagonist; Fluo-4 calcium fluorescence, FDSS; fluorescence ratio F(max-min)/F0 at 10 µM; 4,000 tested, 2% active;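 active means duplicate-averaged calcium fluorescence ratio at least three times the standard deviation of buffer wells, a nonspecific response in parental cells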
HEK293 Ca counter: activity in parental HEK293 cells without MrgX1 | shares compounds with MrgX1 antagonist | parental HEK293 calcium flux, Fluo-4 fluorescence ratio; active compounds read high | fluorescence ratio F(max-min)/F0 at 10 µM | 4,000 tested, 0.4% active | AID 624114;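 active means calcium fluorescence ratio, averaged over duplicates, at least 3 SD of the buffer-well ratio, meaning a nonspecific response in receptor-free cells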;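 further: untransfected parental HEK293 lacking MrgX1 used as counterscreen for MrgX1 allosteric activators; fluorescence change taken during the second addition on a kinetic imager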
HEK293 Ca cntr2: MrgX1 activator counter-screen hit in parental HEK293 cells | shares compounds with MrgX1 antagonist | Fluo-4 calcium fluorescence (FDSS); active compounds read high | fluorescence ratio F(max-min)/F0 at 10 µM | 4,000 tested, 8.7% active | AID 624115;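 active means calcium fluorescence ratio at least three times the spread of buffer wells, meaning a non-specific response in parental cells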
* hit, by the source's call; i = inactive; / = no result given. Compounds with a hit are over-represented: about 3.5% of the library has one in this group of screens.

SMILES	MrgX1 ag	MrgX1 allo act	RGS4 block	RGS4 pot	MrgX1 antagonist	HEK293 Ca flux	HEK293 Ca counter	HEK293 Ca cntr2	others
O=C1COc2ccc(C(=O)COC(=O)Cc3ccccc3)cc2N1	i	i	i	i	i	/	/	/
CCCCn1c(=O)c(C(=O)NCCc2ccccc2)c(O)c2ccccc21	i	8.09*	i	i	i	i	i	i	MrgX1 PAM conf=i
NCC(O)c1cc(O)c(O)cc1F (stereo not given)	i	6.54*	/	/	i	i	i	i	MrgX1 PAM conf=i
COC(=O)C1=C(c2cc3ccccc3o2)C[C@@H]2CC[C@H]1N2C(=O)NCc1ccc(F)cc1	i	7.93*	i	i	i	i	i	i	MrgX1 PAM conf=i
COc1cc(O)cc2c1C(=O)OC(C)CCCC(=O)CCC/C=C\2 (stereo not given)	i	i	i	i	i	/	/	/	RGS4 uninduced=i;M3R basal Ca ctr=i
C=Cn1c(P(=S)(N2CCOCC2)N2CCOCC2)cc2c1CCCC2	66.1*	i	i	i	i	i	i	i	MrgX1 ag reconf=i
FC(F)(F)c1cccc(-n2nnnc2C2(N3CCOCC3)CCCCC2)c1	i	i	i	i	-5.13*	i	i	i	MrgX1 antag conf=i
O=C1CN=C(c2ccccc2)c2ccccc2N1	i	i	i	i	-7.33*	i	i	i	MrgX1 antag conf=i
N#CSCC(=O)N1c2ccccc2CCc2ccccc21	i	8.54*	i	i	i	i	i	i	MrgX1 PAM conf=i
CN(C)C1(CNC(=O)Nc2ccc(Cl)c(Cl)c2)CCCCC1	29.7*	i	i	i	i	i	i	i	MrgX1 ag reconf=i
Clc1ccc2[nH]c3c(c2c1)CCNC3	i	i	i	i	-5.44*	i	i	i	MrgX1 antag conf=i
O=c1[nH]c(=O)n(Cc2ccco2)c(O)c1C=NC1CCN(Cc2ccccc2)CC1	i	i	i	i	i	/	/	/
CCOc1cccc(CNC2CN3CCC2CC3)c1 (stereo not given)	i	i	i	i	i	/	/	/
CCCN1CCc2cc(O)cc3c2[C@H]1Cc1ccc(O)c(O)c1-3	30.9*	i	10.5*	i	i	i	i	i	RGS4 inh valid=65.0%*;RGS4 uninduced=i;M3R basal Ca ctr=i;MrgX1 ag reconf=i
Cc1cc(C)cc(N2C(=O)NC(=O)/C(=C\c3cccn3-c3ccc(Cl)cc3)C2=O)c1	i	i	i	i	i	/	/	/
CCOc1ccc(-c2cc(C)[n+](CCc3ccc(OC)c(OC)c3)c(-c3ccc(OCC)cc3)c2)cc1	i	i	i	-9.93*	-13*	i	i	i	MrgX1 antag conf=69.8%*
O=C(N/N=C/c1c(O)n(Cc2ccc(F)cc2)c(=O)[nH]c1=O)c1ccccc1O	i	i	i	i	i	/	/	/	RGS4 inh valid=i;RGS4 uninduced=i;M3R basal Ca ctr=i
CC(=O)c1cn(CC(=O)NCCc2c[nH]c3ccccc23)c2ccccc12	i	i	i	i	i	/	/	/
Cc1cccn2c(=O)c3cc(C(=O)N4CCC5(CC4)OCCO5)n(C)c3nc12	i	i	i	i	-4.7*	i	i	i	MrgX1 antag conf=i
COc1ccc(CN2C(=O)NC(=O)/C(=C\c3cc(OC)c(OC)c(OC)c3)C2=O)cc1	i	i	i	i	i	/	/	/
CC(C)CCn1c(=O)c(C(=O)NCc2ccc3c(c2)OCO3)c(O)c2ccccc21	i	i	i	i	-7.7*	i	i	i	MrgX1 antag conf=i
CCCCn1c(=O)c(C(=O)NC(C)c2ccccc2)c(O)c2ccccc21 (stereo not given)	i	9.07*	i	i	i	i	50.1*	i	MrgX1 PAM conf=i
Cc1noc(C)c1CC(=O)N1CCCC(N2CCN(c3ccccc3F)CC2)C1 (stereo not given)	i	i	i	i	i	/	/	/
COc1cccc(-c2nn(CCC#N)cc2C(=O)Nc2ccccc2Cl)c1	i	i	i	i	i	/	/	/
Cc1ccc(OCCOc2cccc(C=C3C(=O)NC(=O)NC3=O)c2)cc1	i	i	i	i	i	/	/	/
SMILES	MrgX1 ag	MrgX1 allo act	RGS4 block	RGS4 pot	MrgX1 antagonist	HEK293 Ca flux	HEK293 Ca counter	HEK293 Ca cntr2	others
COCCNCCOc1ccc(C(C)(C)c2ccccc2)cc1	i	i	i	i	i	/	/	/
COc1ccc(N2C(=O)NC(=O)/C(=C\c3cn(CC(=O)N4CCOCC4)c4ccccc34)C2=O)c(OC)c1	i	i	8.66*	i	i	/	/	/	RGS4 inh valid=16.0%*;RGS4 uninduced=i;M3R basal Ca ctr=8.5%*
C=CCOC(=O)C1=C(C)OC(N)=C(C#N)[C@@]12C(=O)N(CC(N)=O)c1ccccc12	i	i	i	i	-5.74*	i	i	i	MrgX1 antag conf=i
COc1ccc(-n2c(/C=C/c3ccc(O)c(OC)c3)nc3ccccc3c2=O)cc1	i	i	i	i	i	/	/	/
O=C(c1cccn2c(=O)c3cc(Br)ccc3nc12)N1CCC2(CC1)OCCO2	i	i	i	i	i	/	/	/
COc1ccc(Cn2c(O)c(C=NCCN3CCOCC3)c(=O)[nH]c2=O)cc1	i	i	i	i	i	/	/	/
